Data published in ChEMBL document CHEMBL1128719, “The synthesis, structure-activity, and structure-side effect relationships of a series of 8-alkoxy- and 5-amino-8-alkoxyquinolone antibacterial agents” (J Med Chem, 1995).
≈ marks a conversion by molar mass, not a printed value.

Key:
Clostridium perfringens = assay: In vitro antibacterial activity against Clostridium perfringens CP 3-1; type: functional
Streptococcus pyogenes = assay: In vitro antibacterial activity was tested for Streptococcus pyogenes C203; type: functional
Method in brief: (§1)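 Microtitration (microdilution) MIC determination in μg/mL against a panel of Gram-positive, Gram-negative and anaerobic organisms. Values come from duplicate or triplicate experiments and are stated accurate to ±50%.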

Escherichia coli [1] = assay: In vitro antibacterial activity was tested for Escherichia coli H560; type: functional; method in brief: as §1
[2] = test system: Peptoniphilus asaccharolyticus; assay: In vitro antibacterial activity was tested for Pepto asac PA 3-1; type: functional; method in brief: as §1
Clostridioides difficile = assay: In vitro antibacterial activity was tested for Clostridium diff CD1-1; type: functional
V79 = assay: Clonogenic cytotoxicity against Chinese hamster V-79 cells; type: functional, cell-based; conditions: Cricetulus griseus
Streptococcus pneumoniae = assay: In vitro antibacterial activity was tested for Streptococcus pneumoniae SV-1; type: functional; method in brief: as §1
Enterococcus faecalis = assay: In vitro antibacterial activity was tested for Streptococcus faecalis MGH-2; type: functional; method in brief: as §1
Pseudomonas aeruginosa = assay: In vitro antibacterial activity was tested for Pseudomonas aeruginosa UI-18; type: functional; method in brief: as §1
Staphylococcus aureus [3] = assay: In vitro antibacterial activity was tested for Staphylococcus aureus UC-76; type: functional; method in brief: as §1
Staphylococcus aureus [4] = assay: In vitro antibacterial activity was tested for Staphylococcus aureus H228; type: functional; method in brief: as §1
Providencia rettgeri = assay: In vitro antibacterial activity was tested for Providencia rettgeri H1771; type: functional; method in brief: as §1
Klebsiella pneumoniae = assay: In vitro antibacterial activity was tested for Klebsiella pneumoniae MGH-2; type: functional; method in brief: as §1
Bacteroides fragilis = assay: In vitro antibacterial activity against Bacteroides fragilis BFA; type: functional; method in brief: as §1
Escherichia coli [5] = assay: In vitro antibacterial activity was tested for Escherichia coli Vogel; type: functional; method in brief: as §1
Enterobacter cloacae = assay: In vitro antibacterial activity was tested for Enterobacter cloacae HA2646; type: functional
Cutibacterium acnes = assay: In vitro antibacterial activity was tested for Propion acnes PA5-1; type: functional; method in brief: as §1
Mus musculus [6] = species: Mus musculus; assay: (§2) Phototoxic skin reaction in depilated female CD-1 mice; type: toxicity, organism-based; conditions: in vivo
Method in brief: (§3)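 Female CD-1 mice, depilated, given a single oral or subcutaneous dose. UVA (320–400 nm) exposure for 3 h, starting 1 h post-dose. Initial doses were 30, 100 and 300 mg/kg. PTD50 (dose giving phototoxic skin reaction in 50% of mice) derived by probit method. First day of positive reaction and no-effect dose taken from raw data.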

Mus musculus [7] = species: Mus musculus; assay: Phototoxic skin reaction in depilated female CD-1 mice.; type: functional; method in brief: as §3
Mus musculus [8] = species: Mus musculus; assay: as §2; type: functional; method in brief: as §3

SMILES | MIC (Clostridium perfringens) [µg/mL] | MIC (Streptococcus pyogenes) [µg/mL] | MIC (Escherichia coli [1]) [µg/mL] | MIC [2] [µg/mL] | MIC (Clostridioides difficile) [µg/mL] | IC50 (V79) [µg/mL] | MIC (Streptococcus pneumoniae) [µg/mL] | MIC (Enterococcus faecalis) [µg/mL] | MIC (Pseudomonas aeruginosa) [µg/mL] | MIC (Staphylococcus aureus [3]) [µg/mL] | MIC (Staphylococcus aureus [4]) [µg/mL] | MIC (Providencia rettgeri) [µg/mL] | MIC (Klebsiella pneumoniae) [µg/mL] | MIC (Bacteroides fragilis) [µg/mL] | MIC (Escherichia coli [5]) [µg/mL] | MIC (Enterobacter cloacae) [µg/mL] | MIC (Cutibacterium acnes) [µg/mL] | PTD50 (Mus musculus [6]) [mg] | No effect dose (Mus musculus [7]) [mg] | No effect dose (Mus musculus [8]) [mg]
COc1c(N2CCC(C)(CN)C2)c(F)c(N)c2c(=O)c(C(=O)O)cn(C3CC3)c12 (centres undefined) | 0.8 (≈ 1.98 µM) | 0.025 (≈ 0.0618 µM) | 0.05 (≈ 0.124 µM) | 0.8 (≈ 1.98 µM) | 1.6 (≈ 3.96 µM) | 140 (≈ 346 µM) | 0.013 (≈ 0.0321 µM) | 0.05 (≈ 0.124 µM) | 3.1 (≈ 7.66 µM) | 0.006 (≈ 0.0148 µM) | 0.025 (≈ 0.0618 µM) | 0.8 (≈ 1.98 µM) | 0.2 (≈ 0.495 µM) | 1.6 (≈ 3.96 µM) | 0.1 (≈ 0.247 µM) | 0.1 (≈ 0.247 µM) | 1.6 (≈ 3.96 µM) | – | – | –
O=C(O)c1cn(C2CC2)c2cc(N3CCNCC3)c(F)cc2c1=O [CIPROFLOXACIN] | – | 0.8 (≈ 2.41 µM) | 0.025 (≈ 0.0754 µM) | 1.6 (≈ 4.83 µM) | – | – | 1.6 (≈ 4.83 µM) | 0.8 (≈ 2.41 µM) | 0.4 (≈ 1.21 µM) | 0.2 (≈ 0.604 µM) | 3.1 (≈ 9.36 µM) | 0.1 (≈ 0.302 µM) | 0.1 (≈ 0.302 µM) | 3.1 (≈ 9.36 µM) | – | – | 0.8 (≈ 2.41 µM) | 172 | 100 | –
CCOc1c(N2CCC(N)C2)c(F)cc2c(=O)c(C(=O)O)cn(C3CC3)c12 (centres undefined) | 0.8 (≈ 2.13 µM) | 0.2 (≈ 0.533 µM) | 0.05 (≈ 0.133 µM) | 0.8 (≈ 2.13 µM) | 3.1 (≈ 8.26 µM) | 210 (≈ 559 µM) | 0.1 (≈ 0.266 µM) | 0.1 (≈ 0.266 µM) | 3.1 (≈ 8.26 µM) | 0.013 (≈ 0.0346 µM) | 0.05 (≈ 0.133 µM) | 0.4 (≈ 1.07 µM) | 0.2 (≈ 0.533 µM) | 1.6 (≈ 4.26 µM) | 0.05 (≈ 0.133 µM) | 0.1 (≈ 0.266 µM) | 3.1 (≈ 8.26 µM) | – | – | –
CC1(CN)CCN(c2c(F)c(N)c3c(=O)c(C(=O)O)cn(C4CC4)c3c2F)C1 (centres undefined) | 0.025 (≈ 0.0637 µM) | – | – | 0.2 (≈ 0.51 µM) | 1.6 (≈ 4.08 µM) | – | – | – | – | – | – | – | – | 0.8 (≈ 2.04 µM) | – | – | 0.4 (≈ 1.02 µM) | > 30 | 30 | –
COc1c(N2CCC(N)CC2)c(F)c(N)c2c(=O)c(C(=O)O)cn(C3CC3)c12 | 0.8 (≈ 2.05 µM) | 0.025 (≈ 0.064 µM) | 0.05 (≈ 0.128 µM) | 1.6 (≈ 4.1 µM) | 3.1 (≈ 7.94 µM) | 60 (≈ 154 µM) | 0.013 (≈ 0.0333 µM) | 0.05 (≈ 0.128 µM) | 1.6 (≈ 4.1 µM) | 0.013 (≈ 0.0333 µM) | 0.05 (≈ 0.128 µM) | 0.4 (≈ 1.02 µM) | 0.2 (≈ 0.512 µM) | 3.1 (≈ 7.94 µM) | 0.1 (≈ 0.256 µM) | 0.1 (≈ 0.256 µM) | 3.1 (≈ 7.94 µM) | – | – | –
CCOc1c(N2CCCC(CN)C2)c(F)cc2c(=O)c(C(=O)O)cn(C3CC3)c12 (centres undefined) | 0.4 (≈ 0.991 µM) | 0.025 (≈ 0.062 µM) | 0.1 (≈ 0.248 µM) | 0.4 (≈ 0.991 µM) | 3.1 (≈ 7.68 µM) | 63 (≈ 156 µM) | 0.025 (≈ 0.062 µM) | 0.05 (≈ 0.124 µM) | > 3.1 | 0.013 (≈ 0.0322 µM) | 0.05 (≈ 0.124 µM) | > 3.1 | 0.8 (≈ 1.98 µM) | 3.1 (≈ 7.68 µM) | 0.2 (≈ 0.496 µM) | 0.4 (≈ 0.991 µM) | 3.1 (≈ 7.68 µM) | – | – | –
CC1(CN)CCN(c2c(F)cc3c(=O)c(C(=O)O)cn(C4CC4)c3c2Cl)C1 (centres undefined) | 0.05 (≈ 0.127 µM) | – | – | 0.2 (≈ 0.508 µM) | 0.2 (≈ 0.508 µM) | 8.6 (≈ 21.8 µM) | – | – | – | – | – | – | – | 0.05 (≈ 0.127 µM) | – | – | 0.2 (≈ 0.508 µM) | < 30 | <30 | –
C[C@@H]1CN(c2c(F)cc3c(=O)c(C(=O)O)cn(C4CC4)c3c2F)C[C@H](C)N1 | 0.2 (≈ 0.53 µM) | – | – | 1.6 (≈ 4.24 µM) | 3.1 (≈ 8.21 µM) | – | – | – | – | – | – | – | – | 1.6 (≈ 4.24 µM) | – | – | 0.8 (≈ 2.12 µM) | 55 | – | 30
CC1(CN)CCN(c2c(F)cc3c(=O)c(C(=O)O)cn(C4CC4)c3c2F)C1 (centres undefined) | 0.1 (≈ 0.265 µM) | – | – | 0.4 (≈ 1.06 µM) | 1.6 (≈ 4.24 µM) | 7.7 (≈ 20.4 µM) | – | – | – | – | – | – | – | 0.4 (≈ 1.06 µM) | – | – | 0.4 (≈ 1.06 µM) | < 30 | <30 | –
CCOc1c(N2CCC(N)C2)c(F)c(N)c2c(=O)c(C(=O)O)cn(C3CC3)c12 (centres undefined) | 0.4 (≈ 1.02 µM) | 0.1 (≈ 0.256 µM) | 0.05 (≈ 0.128 µM) | 0.8 (≈ 2.05 µM) | 12.5 (≈ 32 µM) | 220 (≈ 564 µM) | 0.05 (≈ 0.128 µM) | 0.1 (≈ 0.256 µM) | 3.1 (≈ 7.94 µM) | 0.013 (≈ 0.0333 µM) | 0.05 (≈ 0.128 µM) | 0.4 (≈ 1.02 µM) | 0.2 (≈ 0.512 µM) | 3.1 (≈ 7.94 µM) | 0.05 (≈ 0.128 µM) | 0.1 (≈ 0.256 µM) | 3.1 (≈ 7.94 µM) | > 100 | 100 | –
COc1c(N2CC(C)NC(C)C2)c(F)c(N)c2c(=O)c(C(=O)O)cn(C3CC3)c12 (centres undefined) | 0.4 (≈ 0.989 µM) | 0.1 (≈ 0.247 µM) | 0.1 (≈ 0.247 µM) | 0.8 (≈ 1.98 µM) | 3.1 (≈ 7.66 µM) | – | 0.05 (≈ 0.124 µM) | 0.2 (≈ 0.495 µM) | 3.1 (≈ 7.66 µM) | 0.025 (≈ 0.0618 µM) | 0.1 (≈ 0.247 µM) | 0.8 (≈ 1.98 µM) | 0.4 (≈ 0.989 µM) | 1.6 (≈ 3.96 µM) | 0.2 (≈ 0.495 µM) | 0.2 (≈ 0.495 µM) | 1.6 (≈ 3.96 µM) | > 100 | 100 | –
